The source of these data is ChEMBL document CHEMBL2163291, “Synthesis of pyrazole peptidomimetics and their inhibition against A549 lung cancer cells” (Bioorg Med Chem Lett, 2012).

The subject of test [1] is A549. The test is described as follows: Induction of necrosis in human A549 cells at 80 uM after 48 hrs by LDH release assay. The test is classed as functional, cell-based. Summed up:
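A549 cells were treated at 80 µM, or with 0.1% DMSO or left untreated as control, for 48 h. LDH release into the cells' surroundings served as the necrosis read-out, n = 3, mean ± SE.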

For test [2], the system named is A549. The test is described as follows: Cell cycle arrest in human A549 cells assessed as accumulation at S phase at 80 uM after 48 hrs by FACS flow cytometry (reference value: 34.67 %). The test is classed as functional.
Test [3] has as its system A549. The test is described as follows: Cell cycle arrest in human A549 cells assessed as accumulation at G2 phase at 80 uM after 48 hrs by FACS flow cytometry (reference value: 9.39 %). The test is classed as functional.
Test [4] has as its system A549. The test is described as follows: Induction of autophagy in human A549 cells assessed as increase in LC3-2 level at 80 uM after 48 hrs by Western blot analysis relative to beta-actin. The test is classed as functional, cell-based. The essentials: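 A549 cells were treated at 80 µM for 48 h. LC3-II protein was detected by immunoblot and normalized to β-actin, expressed as percent of control, n = 3.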

The subject of test [5] is A549. In words: Induction of apoptosis in human A549 cells assessed as chromatin condensation at 80 uM after 48 hrs by Hoechst 33258 staining-based fluorescent microscopy. The test is classed as functional, cell-based. Summed up: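 A549 cells were exposed to compound at 80 µM for 48 h, then stained with Hoechst 33258. Nuclei were examined by fluorescence microscopy for chromatin condensation and apoptotic bodies, against an untreated control group.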

For test [6], the system named is A549. The test is described as follows: Cell cycle arrest in human A549 cells assessed as accumulation at G1 phase at 80 uM after 48 hrs by FACS flow cytometry (reference value: 55.94%). It counts as functional.
The test system of test [7] is A549. The test is described as follows: Cytotoxicity against human A549 cells assessed cell viability after 48 hrs by SRB assay. It counts as functional, cell-based. As to conditions: for IC50: A549, 48 h. The essentials:
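A549 cells were treated for 48 h and net growth was measured by sulforhodamine B colorimetric assay. IC50 is the concentration causing a 50% decrease in net cell growth. Test levels were 40, 60 and 80 µM.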

The test system of test [8] is A549. The test is described as follows: Cytotoxicity against human A549 cells assessed as cell viability at 40 uM after 48 hrs by SRB assay. The test is classed as functional, cell-based. Summed up: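 A549 cells were treated at 40, 60 or 80 µM, or left untreated (control), for 48 h. Viability was read by sulforhodamine B colorimetric assay against untreated cells, n = 3, mean ± SE.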

Calls of active or inactive are those of the source. The calls are words filed in the database; no cut-off is given here.

In the case of `CCOC(=O)[C@@H](CS)NC(=O)c1cc(-c2ccc(Cl)cc2)nn1Cc1ccccc1`, the result in test [1] was inactive. Further, the figures for the Activity in test [2], in test [3] and in test [6] were 32.55%, 7.25% and 60.2%, respectively. The result in test [4] and in test [5] was Active.
Take `CCOC(=O)[C@@H](CO)NC(=O)c1cc(-c2ccc(Cl)cc2)nn1Cc1ccc(C(C)(C)C)cc1`: the Activity entry was “Dose-dependent effect” in test [7], 19.53% in test [2], 0.92% in test [3] and 79.54% in test [6]. The IC50 in test [7] was 38.8 µM. The result in test [1] was inactive. The outcome in test [4], in test [8] and in test [5] was Active.
Regarding `CCOC(=O)CNC(=O)c1cc(-c2ccc(Cl)cc2)nn1Cc1ccc(C(C)(C)C)cc1`, the Activity result in test [7] is “Dose-dependent effect”; in test [2], 19.91%; in test [3], 4.04%; in test [6], 76.06%. The IC50 in test [7] was 63.4 µM. In addition, the outcome in test [1] was inactive. The result in test [4] and in test [5] was Active.
As for `CCOC(=O)[C@@H](CO)NC(=O)c1cc(-c2ccc(Cl)cc2)nn1Cc1ccccc1`, the Activity entry in test [7] was “Dose-dependent effect”; in test [2], 40.08%; in test [3], 0.69%; in test [6] it was 59.23%. In test [7], this molecule registered an IC50 of 56.8 µM. The result in test [1] was inactive. The outcome in test [4] and in test [5] was Active.
For the molecule `CCOC(=O)[C@@H](CO)NC(=O)c1cc(-c2ccccc2)nn1Cc1ccccc1`, the Activity entry is “Dose-dependent effect” in test [7], 34.44% in test [2], 8.08% in test [3] and 57.48% in test [6]. In test [7], this molecule came in with an IC50 of 56.1 µM. The outcome in test [1] was inactive. Besides, the outcome in test [4] and in test [5] was Active.
As for `CCOC(=O)[C@@H](CO)NC(=O)c1cc(-c2ccccc2)nn1Cc1ccc(C(C)(C)C)cc1`, the Activity result was “Dose-dependent effect” in test [7], 21.63% in test [2], 6.06% in test [3] and 72.31% in test [6]. For the same molecule, 36.1 µM corresponded to half-maximal inhibition in test [7] (IC50). Also, the outcome in test [1] was inactive. Moreover, the outcome in test [4], in test [8] and in test [5] was Active.
For the molecule `CCOC(=O)CNC(=O)c1cc(-c2ccc(Cl)cc2)nn1Cc1ccccc1`, the outcome in test [1] was inactive. The Activity in test [2] stood at 34.04%; in test [3], 8.57%; in test [6] it was 57.39%. Further, the result in test [4] and in test [5] was Active.
In turn, `O=c1[nH]cc(F)c(=O)[nH]1` [FLUOROURACIL] showed an IC50 in test [7] of 4.21 µM.
